Assay results published in ChEMBL document CHEMBL1124668, “Solid-phase synthesis of 16 potent (selective and nonselective) in vivo antagonists of oxytocin” (J Med Chem, 1989).
Starred links: 1 amine or outer side, 2 acyl side, 3 side chain; linkers in the order of their positions; H or OH if unused. Positions of bridges follow the written chain, without caps; N, C: chain ends. Non-standard residues stand in square brackets, D forms with d. Residues, ends and D or L forms follow the SMILES beside them. X1 = O=C(CC1(S[*:2])CCCCC1)[*:1]; Orn = NCCC[C@H](N)C(=O)O

What was measured:
Rattus norvegicus [1] = experiment: Antivasopressor activity in vivo in phenoxybenzamine pre-treated rats.; type: functional, organism-based; conditions: read-out: pA2 (converted)
How it was run: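 Rats pretreated with phenoxybenzamine, under urethane anesthesia; antagonist given iv; agonist USP Posterior Pituitary Reference Standard; read-out is pressor response. Effective dose (nmol/kg) is the dose that cuts the response to 2X units of agonist to that of 1X unit, interpolated semilogarithmically from bracketing doses. pA2 assumes a 67 mL/kg distribution volume. SEM is given where there are ≥4 independent estimates.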

Rattus norvegicus [2] = experiment: Antiantidiuretic activity in vivo in hydrated rats under ethanol anaesthesia.; type: functional, organism-based; conditions: Urine, read-out: pA2 (converted)
How it was run: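 Hydrated rats under ethanol anaesthesia; antagonist given iv against the USP Posterior Pituitary Reference Standard as agonist. Effective dose (nmol/kg) is the dose that cuts the response to 2x units of agonist to equal the response to 1x unit. It is estimated by interpolation on a semilog scale between doses above and below it. pA2 assumes a volume of distribution of 67 mL/kg. Where SEM is given, n ≥4 estimates.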

Rattus norvegicus [3] = organism: Rattus norvegicus; experiment: Antioxytoxic activity in vitro in isolated uteri from estrogen pretreated rats suspended in Mg supplemented Dyke-Hastings solution.; type: functional; conditions: read-out: pA2 (converted)
How it was run: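 Isolated rat uterus in bath medium with Mg2+; agonist USP Posterior Pituitary Reference Standard. pA2 is the −log of the effective molar antagonist concentration that reduces the response to a dose of agonist to the response to half that dose. It is interpolated semilogarithmically from concentrations above and below it. SEM is given where there are ≥4 independent estimates.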

Rattus norvegicus [4] = organism: Rattus norvegicus; experiment: Antioxytoxic activity in vitro in isolated uteri from estrogen pretreated rats suspended in Mg-free Dyke-Hastings solution.; conditions: read-out: pA2 (converted)
Rattus norvegicus [5] = experiment: Antioxytocic potencies (change in interuterine pressure) in vivo in estrogen pre-treated rats.; type: functional, organism-based; conditions: read-out: pA2 (converted)
How it was run: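 Rats pretreated with estrogen, under urethane anesthesia; antagonist given iv; read-out is change in integrated intrauterine pressure; agonist synthetic oxytocin. Effective dose (nmol/kg) is the dose that cuts the response to 2X units of agonist to the response to 1X unit, interpolated on a semilog scale from doses above and below it. pA2 is derived assuming a 67 mL/kg distribution volume.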

COc1ccc(C[C@H]2NC(=O)CC3(CCCCC3)SSC[C@@H](C(=O)N3CC=C[C@H]3C(=O)N[C@@H](CCCN=C(N)N)C(=O)NCC(N)=O)NC(=O)[C@H](CC(N)=O)NC(=O)[C@H](C(C)C)NC(=O)[C@H](Cc3ccccc3)NC2=O)cc1
Kb (Rattus norvegicus [1]): 0.00832 µM
Kb (Rattus norvegicus [2]): 0.0245 µM
Kb (Rattus norvegicus [3]): 0.11 µM
Kb (Rattus norvegicus [4]): 0.0132 µM

CC[C@H](C)[C@@H]1NC(=O)[C@@H](Cc2ccccc2)NC(=O)CC2(CCCCC2)SSC[C@@H](C(=O)N2CCC[C@H]2C(=O)N[C@@H](CCCN=C(N)N)C(=O)NCC(N)=O)NC(=O)[C@H](CC(N)=O)NC(=O)[C@H](C(C)C)NC1=O
Kb (Rattus norvegicus [1]): 0.229 µM
Kb (Rattus norvegicus [5]): 0.0347 µM
Kb (Rattus norvegicus [2]): 0.617 µM
Kb (Rattus norvegicus [3]): 0.00562 µM
Kb (Rattus norvegicus [4]): 0.0129 µM

COc1ccc(C[C@@H]2NC(=O)CC3(CCCCC3)SSC[C@@H](C(=O)N3CCC[C@H]3C(=O)N[C@@H](CCCN=C(N)N)C(=O)NCC(N)=O)NC(=O)[C@H](CC(N)=O)NC(=O)[C@H](C(C)C)NC(=O)[C@H](Cc3ccccc3)NC2=O)cc1
Kb (Rattus norvegicus [5]): 0.115 µM
Kb (Rattus norvegicus [2]): 0.0447 µM
Kb (Rattus norvegicus [3]): 0.0135 µM
Kb (Rattus norvegicus [4]): 0.00437 µM

CCOc1ccc(C[C@H]2NC(=O)CC3(CCCCC3)SSC[C@@H](C(=O)N3CCC[C@H]3C(=O)N[C@@H](CCCNC(N)=O)C(=O)NCC(N)=O)NC(=O)[C@H](CC(N)=O)NC(=O)[C@H](C(C)C)NC(=O)[C@H](Cc3ccccc3)NC2=O)cc1
Kb (Rattus norvegicus [1]): 0.0117 µM
Kb (Rattus norvegicus [5]): 0.0257 µM
Kb (Rattus norvegicus [2]): 0.309 µM
Kb (Rattus norvegicus [3]): 0.0148 µM
Kb (Rattus norvegicus [4]): 0.00245 µM

CC[C@H](C)[C@@H]1NC(=O)[C@H](Cc2ccc(OC)cc2)NC(=O)CC2(CCCCC2)SSC[C@@H](C(=O)N2CCC[C@H]2C(=O)N[C@@H](CCCN)C(=O)O)NC(=O)[C@H](CC(N)=O)NC(=O)[C@H]([C@@H](C)O)NC1=O (Y(Me)ITNCP[Orn]-OH; linker N-5 via X1)
Kb (Rattus norvegicus [1]): 0.331 µM
Kb (Rattus norvegicus [5]): 0.0204 µM
Kb (Rattus norvegicus [2]): ~5.01 µM
Kb (Rattus norvegicus [3]): 0.00575 µM
Kb (Rattus norvegicus [4]): 0.0129 µM

COc1ccc(C[C@H]2NC(=O)CC3(CCCCC3)SSC[C@@H](C(=O)N3CCC[C@H]3C(=O)N[C@@H](CCCN=C(N)N)C(=O)NCC(N)=O)NC(=O)[C@H](CC(N)=O)NC(=O)[C@H](C(C)C)NC(=O)[C@H](Cc3ccccc3)NC2=O)cc1
Kb (Rattus norvegicus [1]): 0.00331 µM
Kb (Rattus norvegicus [5]): 0.0269 µM
Kb (Rattus norvegicus [2]): 0.017 µM
Kb (Rattus norvegicus [3]): 0.0148 µM
Kb (Rattus norvegicus [4]): 0.011 µM

CC[C@H](C)[C@@H]1NC(=O)[C@H](Cc2ccc(OC)cc2)NC(=O)CC2(CCCCC2)SSC[C@@H](C(=O)N2CCC[C@H]2C(=O)N[C@@H](CCCN)C(=O)NCC(N)=O)NC(=O)[C@H](CC(N)=O)NC(=O)[C@H]([C@@H](C)O)NC1=O (Y(Me)ITNCP[Orn]G-NH2; linker N-5 via X1)
Kb (Rattus norvegicus [1]): 0.141 µM
Kb (Rattus norvegicus [5]): 0.0282 µM
Kb (Rattus norvegicus [2]): ~5.01 µM
Kb (Rattus norvegicus [3]): 0.00389 µM
Kb (Rattus norvegicus [4]): 0.00955 µM

CC[C@H](C)[C@@H]1NC(=O)[C@@H](Cc2ccc(OC)cc2)NC(=O)CC2(CCCCC2)SSC[C@@H](C(=O)N2CCC[C@H]2C(=O)N[C@@H](CCCN=C(N)N)C(=O)NCC(N)=O)NC(=O)[C@H](CC(N)=O)NC(=O)[C@H](C(C)C)NC1=O
Kb (Rattus norvegicus [1]): 0.0151 µM
Kb (Rattus norvegicus [5]): 0.0331 µM
Kb (Rattus norvegicus [2]): 0.132 µM
Kb (Rattus norvegicus [3]): 0.00562 µM
Kb (Rattus norvegicus [4]): 0.0224 µM

CCOc1ccc(C[C@H]2NC(=O)CC3(CCCCC3)SSC[C@@H](C(=O)N3CCC[C@H]3C(=O)N[C@@H](CCCN=C(N)N)C(=O)NCC(N)=O)NC(=O)[C@H](CC(N)=O)NC(=O)[C@H](C(C)C)NC(=O)[C@H](Cc3ccccc3)NC2=O)cc1 ([dY](Et)FVNCPRG-NH2; linker N-5 via X1)
Kb (Rattus norvegicus [1]): 0.00603 µM
Kb (Rattus norvegicus [5]): 0.0339 µM
Kb (Rattus norvegicus [2]): 0.0155 µM

CC[C@H](C)[C@@H]1NC(=O)[C@H](Cc2ccc(OC)cc2)NC(=O)CC2(CCCCC2)SSC[C@@H](C(=O)N2CCC[C@H]2C(=O)N[C@@H](CCCN)C(=O)N[C@@H](CC(C)C)C(N)=O)NC(=O)[C@H](CC(N)=O)NC(=O)[C@H]([C@@H](C)O)NC1=O (Y(Me)ITNCP[Orn]L-NH2; linker N-5 via X1)
Kb (Rattus norvegicus [1]): 0.407 µM
Kb (Rattus norvegicus [5]): 0.0269 µM
Kb (Rattus norvegicus [3]): 0.00347 µM
Kb (Rattus norvegicus [4]): 0.0166 µM
